Experimental data from ChEMBL document CHEMBL3792331, “Identification and synthesis of potent and selective pyridyl-isoxazole based agonists of sphingosine-1-phosphate 1 (S1P1)” (Bioorg Med Chem Lett, 2016).

Legend:
[1] = Selectivity index, ratio of EC50 for agonist activity at human S1P3 receptor expressed in EDG3-Ga15-bla HEK293T cell membranes to EC50 for agonist activity at human S1P1 receptor expressed in CHO cell membranes; assay type: cell-based
Procedure, shortened: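 S1P3/S1P1 ratio of GTPγ[35S] EC50s. Membranes from EDG3-Ga15-bla HEK293T (S1P3) or S1P1/CHO cells, […], 0.2 nM final [35S]GTP. HEPES pH 7.5 buffer with MgCl2, NaCl, EGTA, DTT, GDP, BSA and saponin. 45 min at room temperature, filtration read-out. Each EC50 taken at 50% of the compound's own Ymax.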

Rattus norvegicus [2] = test: Reduction in circulating lymphocytes in Lewis rat at 1 mg/kg, po after 4 hrs; assay type: functional
Procedure, shortened: (§1)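 Healthy Lewis rats dosed orally with test article as solution or suspension in vehicle, or vehicle alone. Blood drawn at 4 h and 24 h. Circulating lymphocyte percentage measured by hematology analyzer, expressed as reduction versus the vehicle group. Group average, n = 3–4.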

Plasma = test: Ratio of plasma concentration Lewis rat at 1 mg/kg, po after 4 hrs to plasma concentration Lewis rat at 1 mg/kg, po after 24 hrs; assay type: ADME, organism-based; conditions: in vivo
Procedure, shortened: (§2)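 Lewis rats given 1.0 mg/kg orally as solution or suspension in vehicle. Plasma drug concentration measured in blood drawn at 4 h and 24 h; 4 h/24 h ratio taken from these values.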

[3] = biological target: Sphingosine 1-phosphate receptor 1 (Homo sapiens, UniProt P21453); test: Agonist activity at human S1P1 receptor expressed in CHO cell membranes assessed as stimulation of [35S]GTPgamma binding incubated for 45 mins by liquid scintillation counting method
Sphingosine 1-phosphate receptor 1, sequence (P21453 whole entry): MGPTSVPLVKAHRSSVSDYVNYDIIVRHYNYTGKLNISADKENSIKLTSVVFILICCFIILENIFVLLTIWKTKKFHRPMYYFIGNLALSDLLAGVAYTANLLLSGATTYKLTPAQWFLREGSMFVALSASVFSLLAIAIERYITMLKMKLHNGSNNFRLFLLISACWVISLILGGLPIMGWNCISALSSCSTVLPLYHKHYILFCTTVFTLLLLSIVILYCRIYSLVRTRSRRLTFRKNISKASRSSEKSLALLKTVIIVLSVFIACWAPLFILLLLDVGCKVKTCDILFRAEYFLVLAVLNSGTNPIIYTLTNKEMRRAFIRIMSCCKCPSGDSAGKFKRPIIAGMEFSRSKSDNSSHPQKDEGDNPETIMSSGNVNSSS
Procedure, shortened: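 Membranes from S1P1/CHO cells (S1P1) or EDG3-Ga15-bla HEK293T cells (S1P3), final protein […], with 3-fold compound dilutions. Buffer: 20 mM HEPES pH 7.5, 10 mM MgCl2, 150 mM NaCl, 1 mM EGTA, 1 mM DTT, GDP, 0.1% fatty acid free BSA, saponin. [35S]GTP 0.2 nM final. Room temperature, 45 min. Filtered, washed with water, dried 60 °C. EC50 taken at 50% of each compound's Ymax.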

[4] = Plasma concentration Lewis rat at 1 mg/kg, po after 4 hrs; assay type: ADME, organism-based; procedure, shortened: as §2
Rattus norvegicus [5] = test: Reduction in circulating lymphocytes in Lewis rat at 1 mg/kg, po after 24 hrs; assay type: functional; procedure, shortened: as §1
[6] = Plasma concentration Lewis rat at 1 mg/kg, po after 24 hrs; assay type: ADME, organism-based; procedure, shortened: as §2

- Ratio (Plasma): 15
- EC50 [3]: 3.4 nM
- concentration at 4 h [4]: 972 nM
- concentration at 24 h [6]: 64 nM
SMILES: CCc1c(-c2nc(-c3ccc(CN4CC(C(=O)O)C4)cc3)no2)noc1-c1ccccn1
- Ratio EC50 [1]: 550
- inhibition in vivo at 1 mg/kg (Rattus norvegicus [2]): 84%
- inhibition in vivo at 1 mg/kg (Rattus norvegicus [5]): 58%
